Test results as given in ChEMBL document CHEMBL3580644, “Synthesis of piperlongumine analogues and discovery of nuclear factor erythroid 2-related factor 2 (Nrf2) activators as potential neuroprotective agents” (J Med Chem, 2015).
Active and inactive are the calls of the source. The rule behind the calls is not given here.

Assays:
[1] = molecular target: T1, Nuclear factor erythroid 2-related factor 2 (Rattus norvegicus) (UniProt O54968); assay: Induction of Nrf2 nuclear translocation in rat PC12 cells at 20 uM incubated for 2 to 8 hrs by Western blotting method; assay type: cell-based; details: PC-12
T1 sequence (whole entry): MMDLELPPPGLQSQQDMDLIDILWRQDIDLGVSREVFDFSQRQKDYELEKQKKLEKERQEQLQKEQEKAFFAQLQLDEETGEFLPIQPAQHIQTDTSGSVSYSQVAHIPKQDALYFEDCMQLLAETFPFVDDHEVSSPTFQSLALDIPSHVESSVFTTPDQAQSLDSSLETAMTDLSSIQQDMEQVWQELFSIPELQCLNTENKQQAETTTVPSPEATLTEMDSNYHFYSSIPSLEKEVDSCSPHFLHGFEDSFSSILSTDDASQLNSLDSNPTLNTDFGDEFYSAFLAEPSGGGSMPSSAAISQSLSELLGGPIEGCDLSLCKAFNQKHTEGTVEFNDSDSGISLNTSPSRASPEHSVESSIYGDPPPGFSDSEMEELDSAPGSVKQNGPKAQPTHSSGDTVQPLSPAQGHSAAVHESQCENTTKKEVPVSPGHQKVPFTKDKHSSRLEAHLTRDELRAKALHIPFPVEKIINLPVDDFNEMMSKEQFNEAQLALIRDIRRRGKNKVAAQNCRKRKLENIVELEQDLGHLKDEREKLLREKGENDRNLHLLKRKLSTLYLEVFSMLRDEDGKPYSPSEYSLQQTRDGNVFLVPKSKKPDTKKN
Summary of the method: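 PC12 cells (1×10^6) in 60-mm dishes, 24 h, then 20 μM compound for 0, 2, 4 and 8 h; nuclear, cytosolic and whole-cell extracts prepared; Nrf2 detected by Western blot.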

[2] = Cytoprotection activity against 6-OHDA-induced cytotoxicity in rat PC12 cells assessed as cell viability at 10 and 20 uM pre-incubated for 24 hrs before 6-OHDA exposure for 12 hrs by MTT assay; assay type: functional, PC-12
[3] = tested on: PC-12; assay: Cytoprotection activity against 6-OHDA-induced oxidative stress in rat PC12 cells assessed as GSH level at pre-incubated for 24 hrs before 6-OHDA exposure for 12 hrs; assay type: functional, cell-based
Summary of the method: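 Total glutathione: cells extracted in KPE buffer (0.1% Triton X-100, 0.6% sulfosalicylic acid, 5 mM EDTA, 0.1 M PBS pH 7.5), sonicated on ice, centrifuged 3000 g 4 min at 4 °C; supernatant assayed enzymatically. PC12 cells 1×10^6 in 60-mm dishes, compound 24 h; stress lines add 500 μM H2O2 or 200 μM 6-OHDA 12 h.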

[4] = Cytotoxicity against rat PC12 cells assessed as reduction in cell viability at 20 uM incubated for 24 hrs by MTT assay; assay type: cell-based; details: pc-12, 24 h
[5] = tested on: PC-12; assay: Cytoprotection activity against H2O2-induced oxidative stress in rat PC12 cells assessed as NQO1 activity at pre-incubated for 24 hrs before H2O2 exposure for 12 hrs by DCPIP dye reduction based spectrophotometry; assay type: functional, cell-based
Summary of the method: (§1)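 NQO1: PC12 lysate in RIPA buffer, 5 μg protein into 20 mM Tris-HCl pH 7.4, 200 μM NADH, 40 μM DCPIP; A600 decrease read every 8 s for 2 min at room temperature ± 20 μM dicoumarol; dicoumarol-inhibitable rate used, expressed as % of DMSO control. Cells pretreated 24 h; stress lines then 500 μM H2O2 or 200 μM 6-OHDA 12 h.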

[6] = Cytotoxicity against rat PC12 cells assessed as reduction in cell viability at 20 uM to 100 uM incubated for 24 hrs by MTT assay; assay type: cell-based; details: pc-12, 24 h
[7] = molecular target: T1, Nuclear factor erythroid 2-related factor 2 (Rattus norvegicus); assay: Induction of Nrf2-mediated antioxidant genes expression in rat PC12 cells assessed as increase in TrxR1 protein expression at 10 and 20 uM incubated for 20 hrs by Western blotting method; assay type: cell-based; details: PC-12
[8] = tested on: PC-12; assay: Cytoprotection activity against 6-OHDA-induced oxidative stress in rat PC12 cells assessed as NQO1 activity at pre-incubated for 24 hrs before 6-OHDA exposure for 12 hrs by DCPIP dye reduction based spectrophotometry; assay type: functional, cell-based; summary of the method: as §1
[9] = tested on: PC-12; assay: Induction of antioxidant genes expression in rat PC12 cells assessed as increase in TrxR1 activity at 10 and 20 uM incubated for 20 hrs by TRFS-green dye based fluorescent microscopy; assay type: functional, cell-based
Summary of the method: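 PC12 cells 2×10^5/well, 24 h, then compound 20 h; TRFS-green added to 10 μM final and incubated 4 h at 37 °C in the dark; green fluorescence intensity imaged by fluorescence microscopy as relative cellular TrxR activity.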

[10] = tested on: PC-12; assay: Cytoprotection activity against 6-OHDA-induced cytotoxicity in rat PC12 cells assessed as cell viability at 10 and 20 uM pre-incubated for 24 hrs before 6-OHDA exposure for 12 hrs in presence of shNrf2 by MTT assay; assay type: functional, cell-based
[11] = tested on: PC-12; assay: Cytoprotection activity against 6-OHDA-induced cytotoxicity in rat PC12 cells assessed as cell viability at 10 and 20 uM pre-incubated for 24 hrs before 6-OHDA exposure for 12 hrs in presence of non-trageting shRNA by MTT assay; assay type: functional, cell-based
[12] = tested on: PC-12; assay: Cytoprotection activity against H2O2-induced apoptosis in rat PC12 cells assessed as reduction in apoptotic nuclei levels at 10 and 20 uM pre-incubated for 24 hrs before H2O2 exposure for 5 hrs by Hoechst 33342 staining based fluorescent microscopy; assay type: functional, cell-based
Summary of the method: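 PC12 cells seeded 2×10^5/well, grown 1 day, pretreated with compound 24 h, then medium replaced with fresh medium containing 200 μM 6-OHDA or 500 μM H2O2 for 5 h; Hoechst 33342 added at 5 μg/mL final; condensed, brightly fluorescent nuclei counted as apoptotic under fluorescence microscopy.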

[13] = molecular target: T1, Nuclear factor erythroid 2-related factor 2 (Rattus norvegicus); assay: Induction of Nrf2-mediated antioxidant genes expression in rat PC12 cells assessed as increase in NQO1 protein expression at 10 and 20 uM incubated for 20 hrs by Western blotting method; assay type: cell-based; details: PC-12
[14] = tested on: PC-12; assay: Cytoprotection activity against H2O2-induced cytotoxicity in rat PC12 cells assessed as increase in cell viability pre-incubated for 24 hrs before H2O2 exposure for 12 hrs by MTT assay; assay type: functional, cell-based
[15] = tested on: PC-12; assay: Cytoprotection activity against H2O2-induced cytotoxicity in rat PC12 cells assessed as cell viability at 10 and 20 uM pre-incubated for 24 hrs before H2O2 exposure for 12 hrs in presence of shNrf2 by MTT assay; assay type: functional, cell-based
[16] = tested on: PC-12; assay: Cytoprotection activity against 6-OHDA-induced apoptosis in rat PC12 cells assessed as reduction in caspase-3 activation at 10 and 20 uM pre-incubated for 24 hrs before 6-OHDA exposure for 24 hrs by colorimetric assay; assay type: functional, cell-based
Summary of the method: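 Lysed in RIPA buffer (pH 7.5), protein by Bradford; caspase-3 measured colorimetrically with Ac-DEVD-pNA substrate, expressed as % of control; mean ± SD, three independent experiments.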

[17] = tested on: PC-12; assay: Induction of antioxidant genes expression in rat PC12 cells assessed as increase in TrxR1 mRNA level at 20 uM incubated for 12 hrs by qRT-PCR method; assay type: functional, cell-based
Summary of the method: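 PC12 cells, 1×10^6 per 60-mm dish, 1 day, then 20 μM compound for 0, 3, 6 and 12 h; total RNA isolated, quantified by 260/280 absorbance; mRNA by real-time RT-PCR normalized to GAPDH; mean ± SD of three independent experiments versus 0 h.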

[18] = molecular target: T1, Nuclear factor erythroid 2-related factor 2 (Rattus norvegicus); assay: Induction of Nrf2-mediated antioxidant genes expression in rat PC12 cells assessed as increase in Trx1 protein expression at 10 and 20 uM incubated for 20 hrs by Western blotting method; assay type: cell-based; details: PC-12

| Activity [1] | Activity [7] | Activity [13] | Activity [18] | Structure (SMILES) | Activity [2] [%] | Activity [3] | Activity [4] | Activity [5] | Activity [6] | Activity [8] | Activity [9] | Activity [10] | Activity [11] | Activity [12] | Activity [14] | Activity [15] | Activity [16] | Activity [17] |
| --- | --- | --- | --- | --- | --- | --- | --- | --- | --- | --- | --- | --- | --- | --- | --- | --- | --- | --- |
| Active | Active | Active | Active | COc1ccc(/C=C/C(=O)N2CCCC2=O)cc1 | 75 | Active | Non-toxic | Active | Non-toxic | Active | Active | inactive | Active | Active | Dose-dependent effect | inactive | Dose-dependent effect | Active |
| Active | Active | Active | Active | COc1cc(/C=C/C(=O)N2CCCCC2=O)cc(OC)c1OC | 75 | Active | Non-toxic | Active | Non-toxic | Active | Active | inactive | Active | Active | Dose-dependent effect | inactive | Dose-dependent effect | Active |
